Converted amounts (≈) assume the structure as drawn.
How the values were obtained:
[1] = target: T1, Prostaglandin E2 receptor EP4 subtype (Homo sapiens, UniProt P35408); experiment: Antagonist activity against human EP4 expressed in HEK293 cells assessed as inhibition of PGE2-stimulated production of cAMP incubated for 20 mins by HTRF assay; format: functional, cell-based
[2] = target: T1, Prostaglandin E2 receptor EP4 subtype; experiment: Antagonist activity against EP4 in human whole blood assessed as reversal of PGE2-mediated suppression of LPS-induced TNF-alpha production preincubated for 30 mins followed by LPS stimulation measured after 20 to 24 hrs by enzyme immunoassay; format: tissue-based
Summary of the method: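 Pooled blood from donors free of NSAIDs or celecoxib for 48 h and of glucocorticoids for 2 weeks. Blood pretreated 30 min at 37 °C, 5% CO2 with compound in DMSO (7-point curve, triplicate). LPS […] ± 10 nM PGE2 (final) added, then incubated 20–24 h. Plasma TNFα read at A450-A650. IC50 from sigmoidal nonlinear fit; geometric mean of independent runs.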

[3] = Aqueous solubility of compound at pH 6 at 2 mM after 20 hrs by HPLC; format: physicochemical; details: aqueous medium
Summary of the method: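 Samples in DMSO dried 12 h, then redissolved at pH 6 at a 2 mM target concentration. Stirred 20 h, filtered through 0.7 µm GF filter. Filtrate concentration measured by HPLC against a DMSO standard curve.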

T1 sequence (P35408 whole entry): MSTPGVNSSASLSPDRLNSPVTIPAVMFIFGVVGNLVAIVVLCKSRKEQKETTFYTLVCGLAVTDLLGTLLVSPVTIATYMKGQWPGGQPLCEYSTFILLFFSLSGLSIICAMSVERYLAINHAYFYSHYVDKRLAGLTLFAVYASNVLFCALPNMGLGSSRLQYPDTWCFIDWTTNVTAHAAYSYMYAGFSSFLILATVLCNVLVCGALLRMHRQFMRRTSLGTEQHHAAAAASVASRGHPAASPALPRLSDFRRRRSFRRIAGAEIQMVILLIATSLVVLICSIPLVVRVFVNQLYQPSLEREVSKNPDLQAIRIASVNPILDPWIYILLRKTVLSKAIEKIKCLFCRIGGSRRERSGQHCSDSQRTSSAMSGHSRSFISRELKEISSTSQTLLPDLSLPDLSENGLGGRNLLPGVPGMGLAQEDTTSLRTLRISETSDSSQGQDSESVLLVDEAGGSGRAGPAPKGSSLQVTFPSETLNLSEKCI

Structure (SMILES)	IC50 [1]	IC50 [2]	solubility at 20 h, 2000 µM [3]
Cc1ccc(N2CCC(C)(O)CC2)nc1C(=O)Nc1c(C)ccc(C(=O)O)c1C	0.0879 µM		
COC1CCN(c2ccc(C)c(C(=O)Nc3c(C)cc(C(=O)O)cc3C)n2)CC1	0.0967 µM		
Cc1ccc(N2CCC(CO)C2)nc1C(=O)Nc1c(C)cc(C(=O)O)cc1C (stereo not drawn)	0.084 µM		

Stronger by IC50 [1], values ahead:

IC50 [1]	IC50 [2]	solubility at 20 h, 2000 µM [3]	Structure (SMILES)
0.0398 µM	3.6 µM	0.817 mg/mL (≈ 2060 µM)	Cc1ccc(N2CCC(C)(O)CC2)nc1C(=O)Nc1c(C)cc(C(=O)O)cc1C
0.0165 µM	1.45 µM		Cc1ccc(N2CCCC(CO)C2)nc1C(=O)Nc1c(C)cc(C(=O)O)cc1C (stereo not drawn)
